From ChEMBL document CHEMBL3352138, “Synthesis of novel 1,2,4-triazoles, triazolothiadiazines and triazolothiadiazoles as potential anticancer agents” (Eur J Med Chem, 2014)

Assays:
Format in all cases: functional, cell-based
[1] = Cytotoxicity against human HA22T cells after 24 hrs by SRB assay
Procedure, shortened: (§1)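 Monolayer cultures kept in RPMI-1640 with 5% heat-inactivated FBS, 2 mM glutamine, penicillin 100 U/mL and streptomycin, at 37 °C in humidified 5% CO₂. Exponentially growing cells were obtained by plating 1.5×10^5 cells/mL and incubating 24 h before treatment. Vehicle controls received DMSO at 0.5%, the maximum used in each assay.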

HepG2 = test: Cytotoxicity against human HepG2 cells after 24 hrs by SRB assay; details: HepG2, 24 h; procedure, shortened: as §1
[2] = Cytotoxicity against human DLD1 cells after 24 hrs by SRB assay; details: DLD-1, 24 h; procedure, shortened: as §1
[3] = Cytotoxicity against human HONE1 cells after 24 hrs by SRB assay; details: HONE1, 24 h; procedure, shortened: as §1
[4] = Cytotoxicity against human MCF cells after 24 hrs by SRB assay; procedure, shortened: as §1
NUGC = test: Cytotoxicity against human NUGC cells after 24 hrs by SRB assay; procedure, shortened: as §1
[5] = Cytotoxicity against human WI38 cells after 24 hrs by SRB assay; details: WI-38, 24 h
Procedure, shortened: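 Normal fibroblasts were grown as monolayer in RPMI-1640 with 5% heat-inactivated FBS, 2 mM glutamine, penicillin 100 U/mL and streptomycin, at 37 °C in humidified 5% CO₂. Untreated control cells were exposed to the maximum DMSO vehicle concentration (0.5%) used in each assay.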

Row | SMILES | IC50 [1] [nM] | IC50 (HepG2) [nM] | IC50 [2] [nM] | IC50 [3] [nM] | IC50 [4] [nM] | IC50 (NUGC) [nM] | IC50 [5] [nM]
1 | c1ccc(-c2nn3c(-c4ccncc4)nnc3s2)cc1 | 1260 | 1360 | 3360 | 2430 | 1540 | 1280 | 
2 | Clc1ccccc1-c1nn2c(-c3ccncc3)nnc2s1 | 1260 | 1330 | 2660 | 1170 | 2180 | 3220 | 
3 | Clc1ccc(-c2nn3c(-c4ccncc4)nnc3s2)c(Cl)c1 | 3070 | 2260 | 1190 | 1170 | 3220 | 2160 | 
4 | c1ccc(C2=Nn3c(nnc3-c3ccncc3)SC2)cc1 | 122 | 469 | 2350 | 110 | 80 | 59 | 
5 | Clc1ccc(-c2nn3c(-c4ccncc4)nnc3s2)cc1 | 120 | 1230 | 49 | 488 | 1620 | 25 | 
6 | CC(=O)Nn1c(S)nnc1-c1ccncc1 | 166 | 53 | 42 | 1180 | 2100 | 44 | 
7 | O=C(Nn1c(S)nnc1-c1ccncc1)c1ccc([N+](=O)[O-])cc1 | 1110 | 89 | 266 | 2280 | 1090 | 360 | 
8 | Brc1ccc(C2=Nn3c(nnc3-c3ccncc3)SC2)cc1 | 2060 | 2290 | 2380 | 1780 | 2270 | 2490 | 
9 | Cc1nn2c(-c3ccncc3)nnc2s1 | 1720 | 2740 | 3280 | 1080 | 219 | 2190 | 650
10 | S=C(Nc1ccc(Cl)cc1)Nn1c(S)nnc1-c1ccncc1 | 2010 | 2020 | 2250 | 1220 | 3230 | 2120 | 2190
11 | COc1ccc(NC(=S)Nn2c(S)nnc2-c2ccncc2)cc1 | 2370 | 1300 | 2290 | 2270 | 1670 | 1820 | 
12 | Cc1ccc(NC(=S)Nn2c(S)nnc2-c2ccncc2)cc1 | 2380 | 1230 | 2150 | 1290 | 2170 | 2770 | 
13 | S=C(Nc1ccc(Br)cc1)Nn1c(S)nnc1-c1ccncc1 | 3200 | 2780 | 3270 | 1680 | 1590 | 3290 | 1290
14 | Clc1ccc(Nc2nn3c(-c4ccncc4)nnc3s2)cc1 | 3070 | 1980 | 3260 | 2260 | 1260 | 1290 | 
15 | COc1ccc(Nc2nn3c(-c4ccncc4)nnc3s2)cc1 | 282 | 333 | 128 | 2220 | 215 | 56 | 
16 | Cc1ccc(Nc2nn3c(-c4ccncc4)nnc3s2)cc1 | 277 | 312 | 1380 | 3280 | 120 | 540 | 480
17 | Brc1ccc(Nc2nn3c(-c4ccncc4)nnc3s2)cc1 | 782 | 128 | 320 | 2220 | 229 | 136 | 
18 | N#CN=C(NCCCCCCOc1ccc(Cl)cc1)Nc1ccncc1 [CHS-828] |  |  |  | 15 | 18 |  | 
